Measurements from ChEMBL document CHEMBL1152982, “Synthetic analogue of rocaglaol displays a potent and selective cytotoxicity in cancer cells: involvement of apoptosis inducing factor and caspase-12” (J Med Chem, 2009).
The source made the active and inactive calls. No cut-off for these calls is given here.

How the values were obtained:
Mus musculus [1] = experiment: Toxicity in B6 mouse assessed as diarrhea at 0.1 mg/kg, ip twice a day for 4 consecutive days measured on day 13; type: organism-based; design: dose 0.1 mg/kg, route intraperitoneal; conditions: in vivo
Method in brief: (§1)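 Male B6 mice dosed i.p. at 0.1 mg/kg twice daily for four consecutive days; body weight recorded daily over 13 days and signs of acute toxicity such as diarrhea noted.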

H9c2 [2] = experiment: Cytotoxicity against rat H9c2 cells at 20 nM after 48 hrs by FACS analysis; type: cell-based; conditions: h9c2, 48 h, 0.02 µM
Method in brief: (§2)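 Rat H9c2 cardiomyoblasts treated 24 h (0.5-50 nM) or 24, 48 and 72 h (20 nM) versus vehicle; annexin V plus propidium iodide labeling and FACS for apoptosis; viability in parallel by MTS; doxorubicin 1 μM as positive control.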

KB = experiment: Cytotoxicity against human KB cells after 72 hrs by MTS assay; type: functional, cell-based
Method in brief: (§3)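 Human cancer lines treated for 72 h and proliferation/viability read by MTS assay; dose-response curves in duplicate with IC50 taken from the curves; MCF7R is the P-gp (MDR1)-expressing resistant line.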

MCF7 [3] = experiment: Cytotoxicity against human MCF7 cells after 72 hrs by MTS assay; type: functional, cell-based; conditions: Homo sapiens, MCF7, 72 h; read-out: IC50; method in brief: as §3
MCF7 [4] = experiment: Cytotoxicity against human MCF7 cells expressing P-glycoprotein after 72 hrs by MTS assay; type: functional, cell-based; conditions: Homo sapiens, MCF7, 72 h; read-out: IC50; method in brief: as §3
HCT-116 = experiment: Cytotoxicity against human HCT116 cells after 72 hrs by MTS assay; type: functional, cell-based; conditions: HCT-116, 72 h; method in brief: as §3
HCT-15 = experiment: Cytotoxicity against human HCT15 cells after 72 hrs by MTS assay; type: functional, cell-based; conditions: Homo sapiens, HCT-15, 72 h; read-out: IC50; method in brief: as §3
HL-60 [5] = experiment: Cytotoxicity against human HL60 cells after 72 hrs by MTS assay; type: functional, cell-based; conditions: HL-60, 72 h
Method in brief: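 HL60 cells exposed to compound for 72 h; proliferation/viability read by MTS assay. IC50 taken from dose-response curves run in duplicate.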

[6] = molecular target: ATP-dependent translocase ABCB1 (Homo sapiens, UniProt P08183); experiment: Inhibition of P-glycoprotein expressing human MCF7 cells assessed as change in rhodamine 123 efflux at 0.1 to 1 uM; type: cell-based
HepG2 [7] = experiment: Enhancement of doxorubicin-induced cytotoxicity against human HepG2 cells after 72 hrs by MTS assay; type: functional, cell-based
Method in brief: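 HepG2 cells given the test agent alone or together with 150 nM doxorubicin for 72 h; proliferation by MTS assay; duplicate experiments, n = 3.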

H9c2 [8] = experiment: Induction of apoptosis in rat H9c2 cells at 0.5 to 50 nM after 24 hrs by FACS analysis; type: cell-based; conditions: h9c2, 24 h, 0.05 µM; method in brief: as §2
H9c2 [9] = experiment: Induction of apoptosis in rat H9c2 cells at 20 nM after 48 hrs by FACS analysis; type: cell-based; conditions: h9c2, 48 h, 0.02 µM; method in brief: as §2
H9c2 [10] = experiment: Induction of apoptosis in rat H9c2 cells at 20 nM after 72 hrs by FACS analysis; type: cell-based; conditions: h9c2, 72 h, 0.02 µM; method in brief: as §2
HepG2 [11] = experiment: Cytotoxicity against human HepG2 cells after 72 hrs by MTS assay; type: functional, cell-based; conditions: Homo sapiens, HepG2, 72 h; read-out: IC50; method in brief: as §3
Mus musculus [12] = experiment: Toxicity in B6 mouse assessed as body weight loss at 0.1 mg/kg, ip twice a day for 4 consecutive days measured on day 13; type: organism-based; design: dose 0.1 mg/kg, route intraperitoneal; conditions: in vivo; method in brief: as §1
HL-60 [13] = experiment: Cell cycle arrest in human HL60 cells assessed as increase in G0/G1 peak at 200 nM after 48 hrs by FACS analysis; type: functional, cell-based
Method in brief: (§4)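 HL60 cells treated for 48 h; vehicle control 1% DMSO, doxorubicin as positive control. Propidium iodide staining, DNA content by flow cytometry giving cell-cycle distribution (G2/M, G0-G1 peaks); n = 4, each sample in duplicate.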

HL-60 [14] = experiment: Cell cycle arrest in human HL60 cells assessed as increase in G0/G1 peak at 20 nM after 48 hrs by FACS analysis; type: functional, cell-based; method in brief: as §4
HL-60 [15] = experiment: Induction of apoptosis in human HL60 cells assessed as cell killing at 20 nM after 72 hrs by annexin V flow cytometry; type: functional, cell-based
Method in brief: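 HL60 cells treated with 20 nM for 72 h; apoptosis quantified by annexin V staining and flow cytometry.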

HL-60 [16] = experiment: Induction of apoptosis in human HL60 cells assessed as caspase 3/7-mediated DEVD-AMC substrate cleavage at 1 to 1000 nM after 48 hrs by spectroscopy; type: functional, cell-based
Method in brief: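 HL60 cells treated 48 h, doxorubicin as positive control; whole-cell extracts incubated with DEVD-AMC, fluorescence release followed over time; rate from slope of linear phase, expressed as fold-activation over DMSO-treated control.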

HL-60 [17] = experiment: Induction of apoptosis in human HL60 cells assessed as caspase 3/7-mediated DEVD-AMC substrate cleavage at 24 to 72 hrs by spectroscopy; type: functional, cell-based
HL-60 [18] = experiment: Induction of apoptosis in human HL60 cells assessed as […] mediated LEHD-AMC substrate cleavage at 1 to 1000 nM after 48 hrs by spectroscopy; type: functional, cell-based
HL-60 [19] = experiment: Induction of apoptosis in human HL60 cells assessed as caspase 9-mediated […]-AMC substrate cleavage at 1 to 1000 nM after 48 hrs by spectroscopy; type: functional, cell-based
HL-60 [20] = experiment: Antiproliferative activity against human HL60 cells at 50 nM in presence of caspase inhibitor Z-VAD-FMK; type: functional, cell-based
Method in brief: (§5)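 HL60 cells exposed for 72 h, with or without co-treatment with Z-VAD-FMK (50 μM), necrostatin-1 (50 μM) or 3-methyladenine (2 mM). Antiproliferative effect was compared against vehicle.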

HL-60 [21] = experiment: Antiproliferative activity against human HL60 cells at 50 nM in presence of […] inhibitor necrostatin 1; type: functional, cell-based; method in brief: as §5
HL-60 [22] = experiment: Antiproliferative activity against human HL60 cells at 50 nM in presence of […] inhibitor 3-methyladenine; type: functional, cell-based; method in brief: as §5
HL-60 [23] = experiment: Inhibition of proteasome activity in human HL60 cells at 2 to 20 nM
Method in brief: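 Lysates of HL60 cells incubated with compound; in vitro chymotrypsin-like and trypsin-like proteasome activities measured with fluorogenic AMC substrates (LLVY-AMC, RLR-AMC).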

Oryctolagus cuniculus = species on record: Oryctolagus cuniculus; experiment: Inhibition of capped and polyadenylated luciferase mRNA […] in rabbit reticulocyte lysate at 10000 nM after 1 hr; type: functional
Method in brief: (§6)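 Cell-free translation of capped, polyadenylated luciferase mRNA in rabbit reticulocyte lysate, luciferase output as read-out; incubation 1 h; IC50 derived.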

HeLa [24] = experiment: Induction of eIF-2alpha phosphorylation in human HeLa cells at 100 uM by Western blotting; type: functional, cell-based
Method in brief: (§7)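 HeLa cells treated 1 h with DMSO, sodium arsenite (500 μM, positive control) or compound (100 or 500 μM); 10 μg total protein by SDS-PAGE/Western blot with anti-eIF2α and anti-phospho-eIF2α, ECL detection.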

HeLa [25] = experiment: Induction of eIF-2alpha phosphorylation in human HeLa cells at 500 uM by Western blotting; type: functional, cell-based; method in brief: as §7
HeLa [26] = experiment: Induction of stress granules in human HeLa cells assessed as MLN51 and FMRP marker protein at >10 uM; type: functional, cell-based
Method in brief: (§8)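 HeLa on coverslips in DMEM/5% FCS, cultured 24 h, then exposed to 50 nM-500 μM for 30 min to 8 h; immunofluorescence for stress-granule markers MLN51 (rabbit) and FMRP (mouse); cycloheximide 10 μg/mL and puromycin 100 μg/mL (1 h) as positive controls.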

HeLa [27] = experiment: Induction of stress granules in human HeLa cells assessed as MLN51 and FMRP marker protein at 100 uM after 2 hrs; type: functional, cell-based; method in brief: as §8
HeLa [28] = experiment: Induction of stress granules in human HeLa cells assessed as MLN51 and FMRP marker protein at 500 nM after 8 hrs; type: functional, cell-based; method in brief: as §8
HeLa [29] = experiment: Induction of stress granules in human HeLa cells assessed as MLN51 and FMRP marker protein at 100 uM after 8 hrs; type: functional, cell-based; method in brief: as §8
HeLa [30] = experiment: Effect on apoptosis inducing factor localization into nucleus in human HeLa cells at 20 nM after 72 hrs; type: functional, cell-based
HeLa [31] = experiment: Induction of apoptosis inducing factor translocation from […] to nucleus in human HeLa cells at 50 uM after 72 hrs by DAPI staining; type: functional, cell-based
Method in brief: (§9)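 HeLa cells treated 72 h with compound or vehicle; immunocytochemistry co-labeling with anti-AIF and anti-caspase-12 antibodies, nuclei stained with DAPI to assess nuclear localization.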

HeLa [32] = experiment: Induction of caspase 12 translocation from endoplasmic reticulum to nucleus in human HeLa cells at 50 uM after 72 hrs by DAPI staining; type: functional, cell-based; method in brief: as §9
HL-60 [33] = experiment: Cytotoxicity against human HL60 cells at 20 uM after 72 hrs in presence of caspase 12 inhibitor ATAD; type: functional, cell-based
Method in brief: (§10)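 HL60 cells treated 72 h with or without caspase-12 inhibitor ATAD (10 μM) or m-calpain inhibitor N-acetyl-Leu-Leu-methioninal (20 μM); cytotoxicity compared with vehicle.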

HL-60 [34] = experiment: Cytotoxicity against human HL60 cells at 20 uM after 72 hrs in presence of m-calpain inhibitor N-acetyl-Leu-Leu-methioninal; type: functional, cell-based; method in brief: as §10
[35] = Inhibition of capped and polyadenylated luciferase mRNA in rabbit reticulocyte lysate; type: functional, Oryctolagus cuniculus; method in brief: as §6
H9c2 [36] = experiment: Cytotoxicity against rat H9c2 cells at 20 nM after 72 hrs by FACS analysis; type: cell-based; conditions: h9c2, 72 h, 0.02 µM; method in brief: as §2

Sequence of ATP-dependent translocase ABCB1 (P08183 whole entry): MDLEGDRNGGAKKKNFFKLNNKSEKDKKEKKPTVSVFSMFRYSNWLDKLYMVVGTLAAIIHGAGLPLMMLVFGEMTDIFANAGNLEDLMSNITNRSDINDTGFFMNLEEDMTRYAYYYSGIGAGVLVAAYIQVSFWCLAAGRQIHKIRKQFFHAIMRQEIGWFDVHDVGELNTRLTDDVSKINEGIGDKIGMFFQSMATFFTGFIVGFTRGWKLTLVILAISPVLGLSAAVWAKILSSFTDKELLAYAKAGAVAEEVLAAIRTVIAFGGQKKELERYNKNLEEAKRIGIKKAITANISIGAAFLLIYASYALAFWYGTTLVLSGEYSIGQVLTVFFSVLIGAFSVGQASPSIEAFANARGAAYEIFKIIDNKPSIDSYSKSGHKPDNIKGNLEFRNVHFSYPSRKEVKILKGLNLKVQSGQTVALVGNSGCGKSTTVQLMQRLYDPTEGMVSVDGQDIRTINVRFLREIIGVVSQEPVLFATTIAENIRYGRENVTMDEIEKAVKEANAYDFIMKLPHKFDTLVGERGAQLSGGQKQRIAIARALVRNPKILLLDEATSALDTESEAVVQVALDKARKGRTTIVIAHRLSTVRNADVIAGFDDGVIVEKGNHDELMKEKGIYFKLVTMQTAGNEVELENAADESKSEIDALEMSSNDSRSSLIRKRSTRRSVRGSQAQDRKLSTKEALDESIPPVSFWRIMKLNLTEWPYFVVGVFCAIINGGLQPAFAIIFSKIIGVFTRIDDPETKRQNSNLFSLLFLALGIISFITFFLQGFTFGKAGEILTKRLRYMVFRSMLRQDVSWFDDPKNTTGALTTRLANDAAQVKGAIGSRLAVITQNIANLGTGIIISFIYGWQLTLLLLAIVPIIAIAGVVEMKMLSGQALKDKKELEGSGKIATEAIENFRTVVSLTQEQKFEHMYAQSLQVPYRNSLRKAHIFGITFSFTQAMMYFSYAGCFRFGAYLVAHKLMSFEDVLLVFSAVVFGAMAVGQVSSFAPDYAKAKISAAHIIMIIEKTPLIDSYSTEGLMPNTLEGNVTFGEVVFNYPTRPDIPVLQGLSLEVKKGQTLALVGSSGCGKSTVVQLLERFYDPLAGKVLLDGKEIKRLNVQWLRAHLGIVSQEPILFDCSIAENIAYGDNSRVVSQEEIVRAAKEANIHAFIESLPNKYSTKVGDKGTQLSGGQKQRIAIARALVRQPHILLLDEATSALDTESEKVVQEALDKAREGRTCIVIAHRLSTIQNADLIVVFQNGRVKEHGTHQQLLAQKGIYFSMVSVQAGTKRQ

COc1cc(OC)c2c(c1)O[C@@]1(c3ccc(Br)cc3)[C@H](c3ccccc3)C[C@@H](O)[C@@]21O
Activity (Mus musculus [1]): Non-toxic
Activity (H9c2 [2]): Non-toxic
IC50 (KB): < 1 nM
IC50 (MCF7 [3]): 1 nM
IC50 (MCF7 [4]): < 1 nM
IC50 (HCT-116): < 1 nM
IC50 (HCT-15): 1 nM
IC50 (HL-60 [5]): < 1 nM
Activity [6]: Not Active
Activity (HepG2 [7]): Active
Activity (H9c2 [8]): Not Active
Activity (H9c2 [9]): Not Active
Activity (H9c2 [10]): Not Active
IC50 (HepG2 [11]): 4 nM
Activity (Mus musculus [12]): Non-toxic
Activity (HL-60 [13]): Active
Activity (HL-60 [14]): Active
Activity (HL-60 [15]): Active
Activity (HL-60 [16]): inactive
Activity (HL-60 [17]): inactive
Activity (HL-60 [18]): inactive
Activity (HL-60 [19]): inactive
Activity (HL-60 [20]): inactive
Activity (HL-60 [21]): inactive
Activity (HL-60 [22]): inactive
Activity (HL-60 [23]): inactive
Activity (Oryctolagus cuniculus): Active
Activity (HeLa [24]): Active
Activity (HeLa [25]): Active
Activity (HeLa [26]): Active
Activity (HeLa [27]): Active
Activity (HeLa [28]): Active
Activity (HeLa [29]): Active
Activity (HeLa [30]): Active
Activity (HeLa [31]): Active
Activity (HeLa [32]): Active
Activity (HL-60 [33]): inactive
Activity (HL-60 [34]): Active
IC50 [35]: 200 nM
Activity (H9c2 [36]): Non-toxic
